What was measured:
Format in all cases: functional
SF-539 = test: Anticancer activity against human SF539 cells assessed as cell growth promotion at 10^-5 M after 48 hrs by SRB assay relative to control
SNB-19 = test: Anticancer activity against human SNB19 cells assessed as cell growth promotion at 10^-5 M after 48 hrs by SRB assay relative to control
SF-268 = test: Anticancer activity against human SF268 cells assessed as cell growth promotion at 10^-5 M after 48 hrs by SRB assay relative to control
SF-295 = test: Anticancer activity against human SF295 cells assessed as cell growth promotion at 10^-5 M after 48 hrs by SRB assay relative to control
SN12C = test: Anticancer activity against human SN12C cells assessed as cell growth promotion at 10^-5 M after 48 hrs by SRB assay relative to control
K562 = test: Anticancer activity against human K562 cells assessed as cell growth promotion at 10^-5 M after 48 hrs by SRB assay relative to control
[1] = Anticancer activity against human Hs 578T cells assessed as cell growth promotion at 10^-5 M after 48 hrs by SRB assay relative to control
UACC-257 = test: Anticancer activity against human UACC257 cells assessed as cell growth promotion at 10^-5 M after 48 hrs by SRB assay relative to control
HCC 2998 = test: Anticancer activity against human HCC2998 cells assessed as cell growth promotion at 10^-5 M after 48 hrs by SRB assay relative to control
SR = test: Anticancer activity against human SR cells assessed as cell growth promotion at 10^-5 M after 48 hrs by SRB assay relative to control
NCI/ADR-RES = test: Anticancer activity against human NCI/ADR-RES cells assessed as cell growth promotion at 10^-5 M after 48 hrs by SRB assay relative to control
NCI-H23 = test: Anticancer activity against human NCI-H23 cells assessed as cell growth promotion at 10^-5 M after 48 hrs by SRB assay relative to control
UO-31 = test: Anticancer activity against human UO31 cells assessed as cell growth promotion at 10^-5 M after 48 hrs by SRB assay relative to control
KM12 = test: Anticancer activity against human KM12 cells assessed as cell growth promotion at 10^-5 M after 48 hrs by SRB assay relative to control
ACHN = test: Anticancer activity against human ACHN cells assessed as cell growth promotion at 10^-5 M after 48 hrs by SRB assay relative to control
MCF7 = test: Anticancer activity against human MCF7 cells assessed as cell growth promotion at 10^-5 M after 48 hrs by SRB assay relative to control
U-251 = test: Anticancer activity against human U251 cells assessed as cell growth promotion at 10^-5 M after 48 hrs by SRB assay relative to control
SK-OV-3 = test: Anticancer activity against human SKOV3 cells assessed as cell growth promotion at 10^-5 M after 48 hrs by SRB assay relative to control
MDA-MB-435 = test: Anticancer activity against human MDA-MB-435 cells assessed as cell growth promotion at 10^-5 M after 48 hrs by SRB assay relative to control
IGROV-1 = test: Anticancer activity against human IGROV1 cells assessed as cell growth promotion at 10^-5 M after 48 hrs by SRB assay relative to control
SW-620 = test: Anticancer activity against human SW620 cells assessed as cell growth promotion at 10^-5 M after 48 hrs by SRB assay relative to control
HL-60(TB) = test: Anticancer activity against human HL-60(TB) cells assessed as cell growth promotion at 10^-5 M after 48 hrs by SRB assay relative to control
Summary of the method: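 NCI-60 single-dose screen: compound at 10^-5 M, 48 h at 37 °C, 5% CO2; cells grown in RPMI 1640 with 5% FBS and 2 mM L-glutamine, pre-incubated 24 h before dosing. Adherent cells fixed with cold TCA; endpoint is sulforhodamine B protein staining. Percent growth of treated cells is reported relative to untreated control.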

NCI-H226 = test: Anticancer activity against human NCI-H226 cells assessed as cell growth promotion at 10^-5 M after 48 hrs by SRB assay relative to control
RXF 393 = test: Anticancer activity against human RXF393 cells assessed as cell growth promotion at 10^-5 M after 48 hrs by SRB assay relative to control
MDA-MB-468 = test: Anticancer activity against human MDA-MB-468 cells assessed as cell growth promotion at 10^-5 M after 48 hrs by SRB assay relative to control
DU-145 = test: Anticancer activity against human DU145 cells assessed as cell growth promotion at 10^-5 M after 48 hrs by SRB assay relative to control
M14 = test: Anticancer activity against human M14 cells assessed as cell growth promotion at 10^-5 M after 48 hrs by SRB assay relative to control
T47D = test: Anticancer activity against human T47D cells assessed as cell growth promotion at 10^-5 M after 48 hrs by SRB assay relative to control
[2] = Anticancer activity against human […] cells assessed as cell growth promotion at 10^-5 M after 48 hrs by SRB assay relative to control
OVCAR-8 = test: Anticancer activity against human OVCAR8 cells assessed as cell growth promotion at 10^-5 M after 48 hrs by SRB assay relative to control
COLO 205 = test: Anticancer activity against human COLO205 cells assessed as cell growth promotion at 10^-5 M after 48 hrs by SRB assay relative to control
HCT-15 = test: Anticancer activity against human HCT15 cells assessed as cell growth promotion at 10^-5 M after 48 hrs by SRB assay relative to control
HOP-62 = test: Anticancer activity against human HOP62 cells assessed as cell growth promotion at 10^-5 M after 48 hrs by SRB assay relative to control
MOLT-4 = test: Anticancer activity against human MOLT4 cells assessed as cell growth promotion at 10^-5 M after 48 hrs by SRB assay relative to control
HT-29 = test: Anticancer activity against human HT-29 cells assessed as cell growth promotion at 10^-5 M after 48 hrs by SRB assay relative to control
SK-MEL-5 = test: Anticancer activity against human SK-MEL-5 cells assessed as cell growth promotion at 10^-5 M after 48 hrs by SRB assay relative to control
HCT-116 = test: Anticancer activity against human HCT116 cells assessed as cell growth promotion at 10^-5 M after 48 hrs by SRB assay relative to control
SK-MEL-28 = test: Anticancer activity against human SK-MEL-28 cells assessed as cell growth promotion at 10^-5 M after 48 hrs by SRB assay relative to control

## O=c1c2ccccc2nc(-c2ccco2)n1/N=C/c1ccccc1Cl
SF-539
  Activity: 24.89%
SNB-19
  Activity: 62.14%
SF-268
  Activity: 72.86%
SF-295
  Activity: 52.12%
SN12C
  Activity: 36.81%
K562
  Activity: 101.3%
[1]
  Activity: 83.85%
UACC-257
  Activity: 82.72%
HCC 2998
  Activity: 34.89%
SR
  Activity: 94.12%
NCI/ADR-RES
  Activity: 12.24%
NCI-H23
  Activity: 64.87%
UO-31
  Activity: 62.12%
KM12
  Activity: 26.67%
ACHN
  Activity: 23.89%
MCF7
  Activity: 63.86%
U-251
  Activity: 37.22%
SK-OV-3
  Activity: 25.85%
MDA-MB-435
  Activity: 90.21%
IGROV-1
  Activity: 71.23%
SW-620
  Activity: 34.38%
HL-60(TB)
  Activity: 89.12%
NCI-H226
  Activity: 53.52%
RXF 393
  Activity: 82.73%
MDA-MB-468
  Activity: 78.92%
DU-145
  Activity: 56.23%
M14
  Activity: 87.98%
T47D
  Activity: 62.59%
[2]
  Activity: 92.65%
OVCAR-8
  Activity: 26.87%
COLO 205
  Activity: 32.76%
HCT-15
  Activity: 62.36%
HOP-62
  Activity: -34.84%
MOLT-4
  Activity: 99.12%
HT-29
  Activity: 52.78%
SK-MEL-5
  Activity: 48.82%
HCT-116
  Activity: 24.88%
SK-MEL-28
  Activity: 38.98%
